Two molecules from ChEMBL document CHEMBL6134784, “Furoxan-piplartine hybrids as effective NO donors and ROS inducers in PC3 cancer cells: design, synthesis, and biological evaluation” (RSC Med Chem, 2024) can be followed below.

Molecules are shown by their SMILES. The source made the active and inactive calls. The calls are words filed in the database; no cut-off is given here.

Assay [1] relates to PC-3. As to the kind of experiment: Induction of morphological changes in human PC-3 cells assessed as cell rounding at 0.05 uM measured after 24 hrs by phase contrast microscopy. Type of assay: functional, cell-based. The essentials: (§1)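 PC3 cells were seeded at 1×10^5 per well in 6-well plates and treated after 24 h, with or without 1 mM N-acetyl-L-cysteine. The same observation field was imaged by phase contrast microscopy at 1, 2, 3, 4 and 24 h. DMSO vehicle served as control.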

The subject of assay [2] is PC-3. As to the kind of experiment: Induction of morphological changes in human PC-3 cells assessed as loss of adhesion at 0.05 uM measured after 24 hrs in presence of antioxidant N-acetyl-L-cysteine by phase contrast microscopy. The assay is classed as functional, cell-based. The essentials: as §1
Assay [3] relates to PC-3. Description: Induction of ROS generation in human PC-3 cells at 0.05 uM measured after 30 mins by CellROX reagent based flow cytometry. The assay is classed as functional, cell-based. The essentials: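 PC3 seeded 1×10^5 per well in 6-well plates, after 24 h treated together with CellROX green (5 μM final) for 30 min at 37 °C; 0.1% DMSO negative control, 1 mM H2O2 positive control. Cells collected and CellROX-positive fraction measured by flow cytometry.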
(In general: Flow cytometry measures light scatter and fluorescence of single cells or particles in a stream.)

The test system of assay [4] is PC-3. As to the kind of experiment: Effect on NFE2L2 gene expression in human PC-3 cells at 0.05 uM measured after 3 hrs by qPCR analysis. The assay is classed as functional, cell-based. The essentials:
(§2)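 Seeded 1×10^5 cells per well in 6-well plates; PC3 treated 3 h. Total RNA extracted, qPCR; each target normalized to reference gene (β-actin) by efficiency-corrected ΔΔCt (Pfaffl) against a control calibrator sample, efficiencies from amplification profiles. Mean ± SEM of four independent experiments.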

Assay [5] has as its system PC-3. As to the kind of experiment: Induction of ROS generation in human PC-3 cells at 0.05 uM measured after 30 mins by CellROX reagent based confocal microscopy. Type of assay: functional, cell-based. The essentials:
(§3)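 Confocal ROS imaging of PC3: cells loaded with 2.5 μM CellROX green plus 0.5 μM MitoTracker Red for 30 min at 37 °C, washed three times in PBS, imaged immediately; DMSO vehicle and H2O2 controls.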

The subject of assay [6] is PC-3. Description: Cell cycle arrest in human PC-3 cells assessed as increase in cell accumulation at sub-G1 phase at 0.05 uM measured after 3 hrs in presence of antioxidant N-acetyl-L-cysteine by propidium iodide staining based flow cytometry. The assay is classed as functional. In outline:
(§4)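 PC3 cells seeded 1×10^5 per well in 6-well plates, exposed 3 h, with or without 1 mM N-acetyl-L-cysteine pretreatment; vehicle 0.1% DMSO. Harvested with trypsin-EDTA, fixed in 75% ethanol in PBS at 4 °C for 30 min, stained 1 h with RNase (1.5 mg mL^-1) and propidium iodide (90 μg mL^-1); DNA content by flow cytometry. Phase fractions compared with control by ANOVA/Tukey.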

Assay [7] has as its system PC-3. As to the kind of experiment: Cell cycle arrest in human PC-3 cells assessed as down regulation of CCND1 gene expression at 0.05 uM measured after 3 hrs by qPCR analysis. Type of assay: functional, cell-based. The essentials: as §2
Assay [8] deals with PC-3. As to the kind of experiment: Cell cycle arrest in human PC-3 cells assessed as down regulation of c-Myc gene expression at 0.05 uM measured after 3 hrs by qPCR analysis. The assay is classed as functional, cell-based. The essentials:
as §2
(Quantitative PCR measures a nucleic acid by following its amplification.)

The subject of assay [9] is PC-3. Description: Cell cycle arrest in human PC-3 cells assessed as up regulation of CDKN1A gene expression at 0.05 uM measured after 3 hrs by qPCR analysis. Type of assay: functional, cell-based. The essentials:
as §2

In assay [10] the test system is PC-3. Description: Induction of apoptosis in human PC-3 cells assessed as viable cells at 0.05 uM measured after 6 hrs by Alexa Fluor 488-annexin V/propidium iodide staining based flow cytometry (reference value: 89.37%). Type of assay: functional. To be noted: read-out: Activity.
In assay [11] the test system is PC-3. Description: Induction of apoptosis in human PC-3 cells assessed as necrotic cells at 0.05 uM measured after 6 hrs by Alexa Fluor 488-annexin V/propidium iodide staining based flow cytometry (reference value: 1.28%). Type of assay: functional.
For assay [12], the system named is PC-3. As to the kind of experiment: Induction of apoptosis in human PC-3 cells assessed as effect on BAX gene expression at 0.05 uM measured after 3 hrs by qPCR analysis. Type of assay: functional, cell-based. The essentials:
as §2

The subject of assay [13] is PC-3. As to the kind of experiment: Induction of DNA damage in human PC-3 cells assessed as increase in phosphorylated gamma-H2AX expression at 0.05 uM measured after 6 hrs by DAPI staining based confocal laser scanning microscopy. The assay is classed as functional, cell-based. The essentials:
(§5)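 γ-H2AX immunostaining: PC3 on coverslips (1×10^5 cells), serum-starved 18 h, then treated (methods state 1 h; legend states 6 h); fixed 3.7% formaldehyde, permeabilized 0.25% Triton X-100, blocked 3% albumin, anti-phospho-H2A.X Ser139 (1:500) then Alexa Fluor 488 secondary, DAPI nuclei; confocal, 500 cells per slide, three experiments; UVC 20 min positive control.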

In assay [14] the test system is PC-3. Description: Induction of morphological changes in human PC-3 cells assessed as loss of adhesion at 0.24 uM measured after 24 hrs by phase contrast microscopy. The assay is classed as functional, cell-based. In outline: as §1
Assay [15] concerns PC-3. Description: Induction of morphological changes in human PC-3 cells assessed as reduction in cell density at 0.24 uM measured after 24 hrs by phase contrast microscopy. Type of assay: functional, cell-based. In outline:
as §1

In assay [16] the test system is PC-3. Description: Induction of morphological changes in human PC-3 cells assessed as cell rounding at 0.24 uM measured after 24 hrs in presence of antioxidant N-acetyl-L-cysteine by phase contrast microscopy. Type of assay: functional, cell-based. In outline:
as §1

Assay [17] has as its system PC-3. Description: Induction of ROS generation in human PC-3 cells at 0.24 uM measured after 30 mins by CellROX reagent based confocal microscopy. Type of assay: functional, cell-based. The essentials: as §3
In assay [18] the test system is PC-3. Description: Cell cycle arrest in human PC-3 cells assessed as accumulation of cells at sub-G1 phase at 0.24 uM measured after 3 hrs by propidium iodide staining based flow cytometry (reference value: 0.75 +/- 0.21%). Type of assay: functional. The essentials:
as §4

Assay [19] relates to PC-3. Description: Cell cycle arrest in human PC-3 cells assessed as increase in cell accumulation at sub-G1 phase at 0.24 uM measured after 3 hrs in presence of antioxidant N-acetyl-L-cysteine by propidium iodide staining based flow cytometry. The assay is classed as functional. The essentials: as §4
For assay [20], the system named is PC-3. As to the kind of experiment: Cell cycle arrest in human PC-3 cells assessed as reduction in cell accumulation at G0/G1 phase at 0.24 uM measured after 3 hrs by propidium iodide staining based flow cytometry. The assay is classed as functional. The essentials:
as §4

The test system of assay [21] is PC-3. As to the kind of experiment: Cell cycle arrest in human PC-3 cells assessed as reduction in cell accumulation at G0/G1 phase in presence of antioxidant N-acetyl-L-cysteine at 0.24 uM measured after 3 hrs by propidium iodide staining based flow cytometry. Type of assay: functional. In outline:
as §4

The subject of assay [22] is PC-3. Description: Cell cycle arrest in human PC-3 cells assessed as down regulation of CCND1 gene expression at 0.24 uM measured after 3 hrs by qPCR analysis. The assay is classed as functional, cell-based. The essentials: as §2
In assay [23] the test system is PC-3. As to the kind of experiment: Cell cycle arrest in human PC-3 cells assessed as up regulation of CDKN1A gene expression at 0.24 uM measured after 3 hrs by qPCR analysis. Type of assay: functional, cell-based.
For assay [24], the system named is PC-3. Description: Cell cycle arrest in human PC-3 cells assessed as down regulation of cyclin D1 expression at 0.24 uM measured after 3 hrs by Western blot analysis. Type of assay: functional, cell-based. The essentials:
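Western blot: PC3 seeded 1×10^7 per 100 mm dish, treated 3 h or 6 h, lysed in RIPA with protease/phosphatase inhibitors; 50 μg protein on 12% SDS-PAGE, PVDF transfer, 5% milk block, anti-cyclin D1 (1:1000) overnight at 4 °C, HRP anti-rabbit secondary, β-actin loading control, ECL detection and band densitometry; two independent experiments.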

Assay [25] has as its system PC-3. As to the kind of experiment: Induction of apoptosis in human PC-3 cells assessed as effect on BCL2 gene expression at 0.24 uM measured after 3 hrs by qPCR analysis. The assay is classed as functional, cell-based. The essentials:
as §2

Assay [26] relates to PC-3. Description: Induction of DNA damage in human PC-3 cells assessed as increase in phosphorylated gamma-H2AX expression at 0.24 uM measured after 6 hrs by DAPI staining based confocal laser scanning microscopy. The assay is classed as functional, cell-based. The essentials: as §5

Consider `COc1cc(/C=C/C(=O)N2CCC=CC2=O)cc(OC)c1OCCCCCCCCCCCCOc1no[n+]([O-])c1S(=O)(=O)c1ccccc1`, for which the outcome in the assay with PC-3 [1], in the assay with PC-3 [3], with PC-3 [4], with PC-3 [5], in the assay on PC-3 [7] and in the assay with PC-3 [8] was Active. Also, the outcome in the assay with PC-3 [9] and with PC-3 [13] was Active. Also, the result in the assay on PC-3 [2], in the assay with PC-3 [6] and in the assay with PC-3 [12] was inactive. Moreover, the viability at 0.05 µM in the assay with PC-3 [10] was 12.6%. Moreover, in the assay with PC-3 [11], the Activity is given as 0.87%.

Consider `COc1cc(/C=C/C(=O)N2CCC=CC2=O)cc(OC)c1OCCCOc1no[n+]([O-])c1S(=O)(=O)c1ccccc1`, for which the Activity result with PC-3 [14] is reported as “Active; Partial Loss Of Adhesion Observed”; with PC-3 [18] it was 7.6%; in the assay on PC-3 [20], “Active; Significant Reduction Observed”. Further, the outcome with PC-3 [15], with PC-3 [17], with PC-3 [21], in the assay on PC-3 [22], in the assay with PC-3 [23] and with PC-3 [24] was Active. Besides, the result in the assay on PC-3 [26] was Active. Also, the result in the assay with PC-3 [16], in the assay with PC-3 [19] and in the assay on PC-3 [25] was inactive.
